Measurements of several laboratories.
Each line is one published result; the experiments were not run side by side.
Cell line: CCRF-CEM
Observed: cell growth or viability

SMILES	technique	time	IC50 [µM]
Cc1ccc(C=C2SC(=O)N(CC(=O)Nc3ccc(F)cc3F)C2=O)cc1C	MTT	48 h	31.9
O=C1C(=Cc2ccccc2)CN(C(=O)CCCC(=O)N2CC(=Cc3ccccc3)C(=O)C(=Cc3ccccc3)C2)CC1=Cc1ccccc1	–	72 h	2.03
CCOC(=O)c1cc(CCc2ccc(OC)cc2)sc1N	–	48 h	1.9
CCC[C@H](Nc1nc(-c2ccc(NC(=O)NCC)c(OC)c2)ncc1C)c1cccnc1	fluorescence	72 h	0.0036
COC(=O)c1c(N)sc(CCc2cc(OC)ccc2OC)c1C	–	48 h	30
COc1ccccc1C(=O)c1cc2c(-c3ccccc3)c(O)ccc2o1	–	72 h	19
CC[C@]1(O)C[C@@H]2CN(CCc3c([nH]c4ccccc34)[C@@](C(=O)OC)(c3cc4c(cc3OC)N(C)[C@H]3[C@@](O)(C(=O)OC)[C@H](OC(C)=O)[C@]5(CC)C=CCN6CC[C@]43[C@@H]65)C2)C1	MTT	72 h	0.002
COc1cc(OC)cc(C(=O)c2cc3c(-c4ccccc4)c(O)ccc3o2)c1	–	72 h	9.6
CCOC(=O)c1cc(CCc2cc(OC)ccc2OC)sc1N	–	48 h	0.4
O=C1C(=Cc2ccccc2)CN(C(=O)C=CC=CC(=O)N2CC(=Cc3ccccc3)C(=O)C(=Cc3ccccc3)C2)CC1=Cc1ccccc1	–	72 h	39.2
COc1ccc(OC)c(CCc2cc(C#N)c(N)s2)c1	–	48 h	0.035
COc1cccc2c1C(=O)c1c(O)c3c(c(O)c1C2=O)C[C@@](O)(C(=O)CO)C[C@@H]3O[C@H]1C[C@H](N)[C@H](O)[C@H](C)O1	resazurin	72 h	0.01
O=C1C(=Cc2ccccc2)CN(C(=O)C=CC(=O)N2CC(=Cc3ccccc3)C(=O)C(=Cc3ccccc3)C2)CC1=Cc1ccccc1	–	72 h	7.75
O=C(CN1C(=O)SC(=Cc2ccc(F)cc2)C1=O)Nc1cccc(C(F)(F)F)c1	MTT	48 h	30.1
O=C1NC(=NCc2cccs2)S/C1=C\c1ccc2ncccc2c1	–	–	2.5
COC(=O)c1cc(CCc2cc(OC)ccc2OC)sc1N	–	48 h	1.4
COc1ccc(C(=O)c2cc3c(-c4ccccc4)c(O)ccc3o2)cc1	–	72 h	0.88
O=C(CN1C(=O)SC(=Cc2ccccc2)C1=O)Nc1nc2c(Cl)cccc2s1	MTT	48 h	35.1
COc1cccc(C(=O)c2cc3c(-c4ccccc4)c(OC)ccc3o2)c1	–	72 h	5.4
O=C(CN1C(=O)SC(=Cc2ccccc2)C1=O)Nc1ccc(F)cc1F	MTT	48 h	32.3
COc1cc(OC)cc(C(=O)c2cc3c(-c4ccccc4)c(OC)ccc3o2)c1	–	72 h	> 50
O=C1C(=Cc2ccccc2)CN(C(=O)CC(=O)N2CC(=Cc3ccccc3)C(=O)C(=Cc3ccccc3)C2)CC1=Cc1ccccc1	–	72 h	0.2
COC(=O)c1cc(CCc2ccccc2OC)sc1N	–	48 h	1.2
